According to ChEMBL document CHEMBL3046412, “Ring substituted 3-phenyl-1-(2-pyrazinyl)-2-propen-1-ones as potential photosynthesis-inhibiting, antifungal and antimycobacterial agents” (Farmaco, 2002):
Values after ≈ are worked out from the molar mass of the structure shown.

Experiments:
[1] = system: Mycobacterium tuberculosis; experiment: Antimycobacterial activity against Mycobacterium tuberculosis H37Rv ATCC 27294 at 12.5 ug/ml by microplate alamar blue assay relative to control; assay type: functional
[2] = system: Trichophyton mentagrophytes; experiment: Antifungal activity against Trichophyton mentagrophytes 445 after 72 hr by microdilution broth method; assay type: functional; settings: Trichophyton mentagrophytes, 445, 72 h
How it was run: (§1)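 Broth microdilution in RPMI 1640 buffered to pH 7.0 with 0.165 M MOPS; compounds in DMSO, with compound-free controls. Strain subcultured and kept on Sabouraud dextrose agar at 4 °C. Conidia were suspended in sterile 0.85% saline, counted in a Bürker chamber to 1.0–5.0×10⁵ cfu ml⁻¹ stock, and diluted 1:20 in medium. Static incubation at 35 °C. MIC is 80% growth inhibition versus control.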

[3] = system: Trichophyton mentagrophytes; experiment: Antifungal activity against Trichophyton mentagrophytes 445 after 120 hr by microdilution broth method; assay type: functional; settings: Trichophyton mentagrophytes, 445, 120 h; how it was run: as §1
Spinacia oleracea = experiment: Inhibition of photosynthesis in Spinacia oleracea (spinach) chloroplast assessed as reduction of oxygen evolution rate after 4 hr by spectrophotometric analysis; assay type: functional
How it was run: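 Oxygen evolution rate was measured in spinach chloroplasts at 30 mg l⁻¹, read spectrophotometrically with 2,6-dichlorophenol–indophenol as electron acceptor.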

Chlorella vulgaris [4] = experiment: Inhibition of photosynthesis in Chlorella vulgaris chloroplast assessed as reduction of oxygen evolution rate after 4 hr by spectrophotometric analysis; assay type: functional
Chlorella vulgaris [5] = experiment: Inhibition of photosynthesis in Chlorella vulgaris assessed as reduction of chlorophyll production at 0.1 mM/l after 7 days by spectrophotometric analysis; assay type: functional; settings: 168 h
How it was run: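 Statically cultured Chlorella vulgaris suspensions were exposed to 0.1 mmol l⁻¹ compound, with 1% solvent in samples and control. After 7 days, chlorophyll was extracted into N,N-dimethylformamide and quantified spectrophotometrically.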

Pichia kudriavzevii [6] = experiment: Antifungal activity against Pichia kudriavzevii E 28 after 24 hr by microdilution broth method; assay type: functional; settings: E 28, 24 h
How it was run: (§2)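 Broth microdilution in RPMI 1640 buffered to pH 7.0 with 0.165 M MOPS; compounds dissolved in DMSO; drug-free controls included. Strains were kept on Sabouraud dextrose agar at 4 °C and passaged onto SDA before testing. Yeasts, conidia or sporangiospores were suspended in 0.85% saline to a stock of 1.0–5.0×10⁵ cfu ml⁻¹, then diluted 1:20 in medium. Plates were incubated statically at 35 °C.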

Trichosporon beigelii [7] = experiment: Antifungal activity against Trichosporon beigelii 1188 after 48 hr by microdilution broth method; assay type: functional; settings: Trichosporon beigelii, 1188, 48 h; how it was run: as §2
Aspergillus fumigatus [8] = experiment: Antifungal activity against Aspergillus fumigatus 231 after 48 hr by microdilution broth method; assay type: functional; settings: Aspergillus fumigatus, 231, 48 h; how it was run: as §2
Candida tropicalis [9] = experiment: Antifungal activity against Candida tropicalis 156 after 24 hr by microdilution broth method; assay type: functional; settings: Candida tropicalis, 156, 24 h; how it was run: as §2
Candida albicans [10] = experiment: Antifungal activity against Candida albicans ATCC 44859 after 48 hr by microdilution broth method; assay type: functional; settings: ATCC 44859, 48 h; how it was run: as §2
Trichosporon beigelii [11] = experiment: Antifungal activity against Trichosporon beigelii 1188 after 24 hr by microdilution broth method; assay type: functional; settings: Trichosporon beigelii, 1188, 24 h; how it was run: as §2
Aspergillus fumigatus [12] = experiment: Antifungal activity against Aspergillus fumigatus 231 after 24 hr by microdilution broth method; assay type: functional; settings: Aspergillus fumigatus, 231, 24 h; how it was run: as §2
Candida tropicalis [13] = experiment: Antifungal activity against Candida tropicalis 156 after 48 hr by microdilution broth method; assay type: functional; settings: Candida tropicalis, 156, 48 h; how it was run: as §2
Candida albicans [14] = experiment: Antifungal activity against Candida albicans ATCC 44859 after 24 hr by microdilution broth method; assay type: functional; settings: ATCC 44859, 24 h; how it was run: as §2
Lichtheimia corymbifera [15] = experiment: Antifungal activity against Lichtheimia corymbifera 272 after 24 hr by microdilution broth method; assay type: functional; settings: Lichtheimia corymbifera, 272, 24 h; how it was run: as §2
Lichtheimia corymbifera [16] = experiment: Antifungal activity against Lichtheimia corymbifera 272 after 48 hr by microdilution broth method; assay type: functional; settings: Lichtheimia corymbifera, 272, 48 h; how it was run: as §2
Nakaseomyces glabratus [17] = experiment: Antifungal activity against Candida glabrata 20/I after 24 hr by microdilution broth method; assay type: functional; how it was run: as §2
Nakaseomyces glabratus [18] = experiment: Antifungal activity against Candida glabrata 20/I after 48 hr by microdilution broth method; assay type: functional; how it was run: as §2
Pichia kudriavzevii [19] = experiment: Antifungal activity against Pichia kudriavzevii E 28 after 48 hr by microdilution broth method; assay type: functional; settings: E 28, 48 h; how it was run: as §2

SMILES | inhibition at 12.5 µg/mL [1] | MIC80 [2] | MIC80 [3] | IC50 (Spinacia oleracea) | IC50 (Chlorella vulgaris [4]) | inhibition at 100 µM (Chlorella vulgaris [5]) | also measured
CN(C)c1ccc(/C=C/C(=O)c2cnccn2)cc1 | 26% | > 62.5 µM | > 62.5 µM | – | – | – | –
CCCCc1cnc(C(=O)/C=C/c2ccccc2O)cn1 | 33% | 3.91 µM (≈ 1.1 µg/mL) | 15.6 µM (≈ 4.41 µg/mL) | 184 µM | 147 µM | 89% | –
COc1cc(/C=C/C(=O)c2cnccn2)ccc1O | 35% | 125 µM (≈ 32 µg/mL) | – | – | – | – | –
CC(C)Cc1cnc(C(=O)/C=C/c2ccccc2O)cn1 | 20% | 31.2 µM (≈ 8.82 µg/mL) | – | 144 µM | 63 µM | 92% | –
CC(C)Cc1cnc(C(=O)/C=C/c2ccc(N(C)C)cc2)cn1 | 10% | 250 µM (≈ 77.4 µg/mL) | > 250 µM | – | – | – | –
COc1cc(/C=C/C(=O)c2cnc(CC(C)C)cn2)ccc1O | 53% | 250 µM (≈ 78.1 µg/mL) | – | – | – | – | –
O=C(/C=C/c1ccccc1O)c1cnccn1 | 55% | 15.6 µM (≈ 3.53 µg/mL) | 31.2 µM (≈ 7.07 µg/mL) | – | – | – | MIC80 (Pichia kudriavzevii [6]): 125 µM (≈ 28.3 µg/mL); MIC80 (Trichosporon beigelii [7]): 250 µM (≈ 56.6 µg/mL); MIC80 (Aspergillus fumigatus [8]): 250 µM (≈ 56.6 µg/mL); MIC80 (Candida tropicalis [9]): 125 µM (≈ 28.3 µg/mL); MIC80 (Candida albicans [10]): 62.5 µM (≈ 14.1 µg/mL); MIC80 (Trichosporon beigelii [11]): 125 µM (≈ 28.3 µg/mL); MIC80 (Aspergillus fumigatus [12]): 125 µM (≈ 28.3 µg/mL); MIC80 (Candida tropicalis [13]): 250 µM (≈ 56.6 µg/mL); MIC80 (Candida albicans [14]): 62.5 µM (≈ 14.1 µg/mL); MIC80 (Lichtheimia corymbifera [15]): 125 µM (≈ 28.3 µg/mL); MIC80 (Lichtheimia corymbifera [16]): 250 µM (≈ 56.6 µg/mL); MIC80 (Nakaseomyces glabratus [17]): 125 µM (≈ 28.3 µg/mL); MIC80 (Nakaseomyces glabratus [18]): 250 µM (≈ 56.6 µg/mL); MIC80 (Pichia kudriavzevii [19]): 250 µM (≈ 56.6 µg/mL)
CCCc1cnc(C(=O)/C=C/c2ccc(N(C)C)cc2)cn1 | 8% | > 250 µM | > 250 µM | – | – | – | –
CCCCc1cnc(C(=O)/C=C/c2ccc(O)cc2)cn1 | 51% | 31.2 µM (≈ 8.82 µg/mL) | 62.5 µM (≈ 17.6 µg/mL) | 306 µM | 265 µM | 10% | –
CCCc1cnc(C(=O)/C=C/c2ccccc2O)cn1 | 50% | 7.81 µM (≈ 2.1 µg/mL) | 7.81 µM (≈ 2.1 µg/mL) | 187 µM | 100 µM | 68% | –
CC(C)Cc1cnc(C(=O)/C=C/c2ccc(O)cc2)cn1 | 63% | > 500 µM | > 500 µM | 235 µM | 232 µM | 35% | –
O=C(/C=C/c1ccc(O)cc1)c1cnccn1 | 42% | 62.5 µM (≈ 14.1 µg/mL) | 125 µM (≈ 28.3 µg/mL) | – | – | – | –
CC(C)(C)c1ncc(C(=O)Nc2cc(O)cc(Cl)c2)nc1Cl | – | – | – | 105 µM | 99 µM | – | –
CCCc1cnc(C(=O)/C=C/c2ccc(O)c(OC)c2)cn1 | 20% | > 125 µM | – | – | – | – | –
CCCCc1cnc(C(=O)/C=C/c2ccc(N(C)C)cc2)cn1 | 0% | > 250 µM | > 250 µM | – | – | – | –
CCCCCCCCSc1cc(C(N)=S)ccn1 | – | – | – | 72 µM | 48 µM | 100% | –
CC(=O)N1CCN(c2ccc(OCC3COC(Cn4ccnc4)(c4ccc(Cl)cc4Cl)O3)cc2)CC1 (centres undefined) [KETOCONAZOLE] | – | 0.24 µM (≈ 0.128 µg/mL) | 1.95 µM (≈ 1.04 µg/mL) | – | – | – | MIC80 (Pichia kudriavzevii [6]): 1.95 µM (≈ 1.04 µg/mL); MIC80 (Trichosporon beigelii [7]): ≤ 0.06 µM; MIC80 (Aspergillus fumigatus [8]): 7.81 µM (≈ 4.15 µg/mL); MIC80 (Candida tropicalis [9]): 3.91 µM (≈ 2.08 µg/mL); MIC80 (Candida albicans [10]): ≤ 0.06 µM; MIC80 (Trichosporon beigelii [11]): ≤ 0.06 µM; MIC80 (Aspergillus fumigatus [12]): 7.81 µM (≈ 4.15 µg/mL); MIC80 (Candida tropicalis [13]): 7.81 µM (≈ 4.15 µg/mL); MIC80 (Candida albicans [14]): ≤ 0.06 µM; MIC80 (Lichtheimia corymbifera [15]): 15.6 µM (≈ 8.31 µg/mL); MIC80 (Lichtheimia corymbifera [16]): 15.6 µM (≈ 8.31 µg/mL); MIC80 (Nakaseomyces glabratus [17]): 0.49 µM (≈ 0.26 µg/mL); MIC80 (Nakaseomyces glabratus [18]): 1.95 µM (≈ 1.04 µg/mL); MIC80 (Pichia kudriavzevii [19]): 1.95 µM (≈ 1.04 µg/mL)
CC(C)(C)c1cnc(C(=O)Nc2cccc(O)c2)cn1 | – | – | – | 478 µM | 329 µM | – | –
NC(=O)c1cnccn1 [PYRAZINAMIDE] | 100% | – | – | – | – | – | –
CCCCc1cnc(C(=O)/C=C/c2ccc(O)c(OC)c2)cn1 | 45% | > 100 µM | – | – | – | – | –
CCCc1cnc(C(=O)/C=C/c2ccc(O)cc2)cn1 | 35% | 31.2 µM (≈ 8.38 µg/mL) | 62.5 µM (≈ 16.8 µg/mL) | 399 µM | 514 µM | 12% | –
